Compounds with a hit are over-represented: about 3.7% of the library has one in this group of screens.
KCNQ1 inh – blocks the human KCNQ1 potassium channel; B-score at 10 µM; 310,000 compounds, 1.3% hits; AID 2642; P51787; CHO-K1 KCNQ1, FluxOR thallium flux fluorescence; active compounds read high;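 active = compounds whose thallium flux B-score, printed positive for inhibition, exceeds three library SD while starting fluorescence stays within three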;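 note: channel opened by potassium depolarization with thallium stimulus after 20 min compound exposure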
KCNK9 block – human KCNK9 channel inhibition | Q9NPC2 | HEK293 KCNK9, FluxOR thallium flux fluorescence; active compounds read low | B-score at 10 µM | 310,000 compounds, 1.2% hits;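 active = ratio B-score over 3 SD below the library mean, with starting fluorescence within 5 SD of its mean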;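 note: negative B-score means less thallium flux so channel inhibition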
Kir21 block – Kir2.1 (mouse) channel inhibition; P35561; B-score at 10 µM; AID 1672; 310,000 compounds, 0.85% hits; HEK293-Kir2.1, FluxOR thallium flux fluorescence; active compounds read low;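 active = fluorescence ratio B-score at or below minus 3 SD of library scores, with starting-brightness B-score within 2 SD, cut at about -4.2 in these data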;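 note: channel flux triggered by added potassium and thallium sulfate stimulus; B-score of peak minus minimum fluorescence over baseline after thallium stimulus; more negative B-score means stronger Kir2.1 block with less thallium influx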
Target sequence (P35561 whole entry, looked up): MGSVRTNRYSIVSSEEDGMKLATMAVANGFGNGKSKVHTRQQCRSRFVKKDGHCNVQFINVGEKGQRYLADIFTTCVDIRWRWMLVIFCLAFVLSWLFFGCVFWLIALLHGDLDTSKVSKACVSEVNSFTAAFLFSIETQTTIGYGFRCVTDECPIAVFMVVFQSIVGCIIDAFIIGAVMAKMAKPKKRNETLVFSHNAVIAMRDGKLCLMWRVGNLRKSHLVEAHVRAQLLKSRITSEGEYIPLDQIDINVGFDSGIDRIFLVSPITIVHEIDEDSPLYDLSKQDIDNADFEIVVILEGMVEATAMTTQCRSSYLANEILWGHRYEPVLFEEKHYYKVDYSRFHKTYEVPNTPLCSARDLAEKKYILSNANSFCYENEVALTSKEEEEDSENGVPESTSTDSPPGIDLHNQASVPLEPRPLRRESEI
KCNQ1 act – potentiators or activators of human KCNQ1 potassium channel | P51787 | CHO-K1 KCNQ1, thallium flux FluxOR fluorescence; active compounds read high | B-score at 10 µM | 310,000 compounds, 0.35% hits | AID 2648;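 active = fluorescence ratio B-score, a plate-corrected score, at least three library SD, with initial intensity B-score within 5 SD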
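Schedule – 37 °C overnight plating, 90-min dark dye load, 20-min compound pretreatment · System – stable KCNQ1 CHO-K1 line · Probe or stimulus – thallium- and potassium-containing depolarizing buffer · Measured by – kinetic FluxOR fluorescence, 10 s baseline plus 110 s post-stimulus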
hERG rescue – shields human hERG channel from block by proarrhythmic agents; CHO-hERG, FluxOR thallium flux, dofetilide IC70 present; activation (rescue from dofetilide block), less the hit threshold, % at 10 µM; 310,000 compounds, 0.51% hits; AID 1511;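 active = activation above the mean of controls blocked by dofetilide plus 5 SD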;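 note: thallium influx through hERG after potassium depolarization seen as dye fluorescence rise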
KCNK3 inh – human KCNK3 channel inhibition, primary screen. O14649. CHO-KCNK3 thallium flux, FluxOR fluorescence; active compounds read low. B-score at 10 µM. 340,000 compounds, 0.84% hits;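 active = B-score under library mean minus 4 SD, starting fluorescence ratio at most library mean plus 5 SD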;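 note: more negative B-score means stronger inhibition of thallium flux through KCNK3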
* = called active by the depositor; i = inactive; · = no result shown.

SMILES	KCNQ1 inh	KCNK9 block	Kir21 block	KCNQ1 act	hERG rescue	KCNK3 inh
N#Cc1c(N2CCN(c3ccc([N+](=O)[O-])cc3)CC2)[n+](=O)c2ccc(Cl)cc2n1[O-]	·	·	·	·	·	i
O=S(=O)(c1ccc(Cl)cc1)c1snnc1-c1ccccc1	i	i	-10*	i	-11	i
Cc1n[nH]c(=O)c2c(NC(=O)CSc3nn(-c4ccc(F)cc4)c(=S)s3)oc(C)c12	6*	i	0.41	i	-16	i
Cc1cccc(NC(=O)c2ccc(C(=O)c3ccccc3)cc2)n1	i	i	0.64	i	-17	i
O=C1CCN(Cc2ccc(Br)cc2)CCN1[C@H](CO)Cc1ccccc1	i	i	-1.1	i	3	i
O=C(c1ccoc1)N1CCC2(CC1)Oc1ccc(Cl)cc1C(=O)C21CC(c2ccc(Cl)cc2)=NO1 (stereo not drawn)	6*	i	-0.73	i	-12	i
Cc1ccc(C2=NN(CCC(=O)NC3CCCC3)C(=O)CC2)cc1	i	i	2.1	i	-4	i
CCN(c1cccc(C)c1)S(=O)(=O)c1cnc[nH]1	i	i	-3.4	i	5.3*	i
Cc1ccc(NS(=O)(=O)c2cc(C(=O)Nc3cccc([N+](=O)[O-])c3)ccc2C)cc1	i	-6.8*	0.14	i	-3	i
O=C(Nc1nc(-c2cccs2)cs1)c1cccc(S(=O)(=O)N2CCCCC2)c1	i	-6.6*	0.8	i	-10	i
O=C(COc1cccc(C(F)(F)F)c1)NCC(c1cccs1)N1CCOCC1 (stereo not drawn)	·	·	·	·	·	i
CC(=O)c1cccc(NC(=O)C(=O)Nc2cccc3ccccc23)c1	i	i	-1.2	i	5.2*	i
CCOc1ccccc1NC(=O)Nn1cnnc1	i	i	-0.68	i	-5	i
CC(CCc1ccccc1)NC(=O)c1ccc(NC(=O)c2cccc(Br)c2)cc1 (stereo not drawn)	i	-7.4*	1.2	i	-2	i
Cc1c(NC(=O)C(Sc2ccccc2)c2ccccc2)cccc1[N+](=O)[O-] (stereo not drawn)	i	i	0.03	i	-10	i
CCCCCCCCN1[C@@H](CC(=O)OCC)c2ccc(C(F)(F)F)cc2S1(=O)=O	6*	i	-0.21	i	-2	i
Cc1ccc(C2(CCNCc3ccc(N(C)C)cc3)CCOC(C(C)C)C2)cc1 (stereo not drawn)	i	i	-4.7*	i	-18	i
O=C(/C=C/c1ccccc1Cl)N(Cc1cccs1)C1CCS(=O)(=O)C1 (stereo not drawn)	i	-7.5*	1.7	i	-6	i
O=C(N1CCN(c2ccccn2)CC1)N1c2ccccc2Sc2ccccc21	i	-7.6*	1.2	i	-9	i
COc1ccccc1CCNC(=O)c1cccc(S(=O)(=O)NCc2ccccc2)c1	i	i	-2.5	i	-16	i
CSc1ccc(CN2CCC(Oc3cccc(C(=O)N4CCCC4)c3)CC2)cc1	i	i	-4.6*	i	-8	i
COC(=O)c1cc(OC)c(OC)cc1NC(=S)Nc1cc(Cl)ccc1OC	i	i	1	i	-10	i
COc1ccc(S(=O)(=O)Nc2ccccc2SC)cc1C	i	i	-6.7*	i	-8	i
O=C(NC(=S)Nc1ccccc1Cl)c1ccco1	i	i	-0.97	14*	12*	i
O=C(COc1ccc2ccccc2c1Br)Nc1cccnc1	i	i	0.12	i	23*	i
SMILES	KCNQ1 inh	KCNK9 block	Kir21 block	KCNQ1 act	hERG rescue	KCNK3 inh
CCCSc1nc(N)nc(-c2cccs2)c1C#N	i	-6.9*	-0.28	i	-11	i
COc1cccc(NC(=O)C2C3C=CC(C3)C2C(=O)O)c1 (stereo not drawn)	i	i	0.95	i	7.4*	i
Cc1cnc(C(=O)OCC(=O)Nc2cccc(S(=O)(=O)N3CCOCC3)c2)cn1	·	·	·	·	·	i
OCC1(CCCc2ccccc2)CCN(Cc2ccc(F)cc2)CC1	i	i	-6.2*	i	-6	i
O=[N+]([O-])c1ccc(S(=O)(=O)NNC(=S)NCCc2ccccc2)cc1	i	i	0.82	i	-2	i
Cc1cc(=O)oc2c(C)c(OCC(=O)c3ccccc3)ccc12	i	i	0.72	i	-6	i
Cc1ccc(Sc2c(CO)c(-c3ccccc3)nn2C)cc1	i	i	2	i	-18	i
COc1ccc(S(=O)(=O)N(C)C)cc1NCC(=O)Nc1cccc2ccccc12	i	-7.4*	-1.7	i	-15	i
CC1(C)CC(=O)/C(=C(/O)Cc2ccccc2)C(=NCCc2ccccc2)C1	i	i	-4.3*	i	-14	i
CCN(CC)CC#CCC(C)(c1ccccc1)c1ccccc1	i	i	-8.9*	i	-8	i
Cc1ccc(-c2noc(-c3ccno3)n2)cc1	i	i	0	i	-3	i
O=Cc1cc(N=Nc2cccc(C(=O)O)c2)ccc1O	i	i	1.4	i	-17	i
Cc1ccccc1COC(=O)CCC1=NS(=O)(=O)c2ccccc2N1	i	i	-0.76	i	-9	i
C=CCNC(=S)Nc1ccccc1-c1nnc2n1CCCCC2	i	i	-1.2	i	-2	i
CCCCCCCCCCCCN1[C@@H](CC(=O)OC)c2cc(C(F)(F)F)ccc2S1(=O)=O	i	i	1.5	i	-3	i
CCOc1ccccc1N(CC(=O)Nc1ccccc1F)S(=O)(=O)c1ccccc1	i	i	0.34	i	-7	i
CSc1ccccc1OCc1cc(C(=O)N(C)Cc2ccc3nsnc3c2)no1	i	i	0.91	i	-8	i
Cn1ncc2c(N3CCC(Cc4ccccc4)CC3)ncnc21	i	i	0.61	i	-13	i
Cc1ccc(S(=O)(=O)N2CCOCC2)cc1NC(=O)COC(=O)Cc1ccccc1	·	·	·	·	·	i
c1ccc(COc2ccccc2CNC23CC4CC(CC(C4)C2)C3)cc1	i	i	-9.8*	i	-19	i
CCOc1ccccc1C(=O)N[C@H](C(=O)OCc1cc(=O)oc2cc(C)ccc12)C(C)C	i	-6.7*	-1.6	i	-9	i
c1ccc(Oc2nc(N3CCOCC3)nc(N3CCOCC3)n2)cc1	i	i	0.86	i	-13	i
COc1ccc(NC(=O)c2cccc(NC(=O)c3ccccc3)c2)c(OC)c1	i	i	-0.74	i	0	i

High-throughput results as filed in PubChem BioAssay.
